ChEMBL document CHEMBL3526002, “Tissue distribution and identification of radioactivity components at elimination phase after oral administration of [¹⁴C]CS-1036, an α-amylase inhibitor, to rats” (Drug Metab Dispos, 2013)

How the values were obtained:
Parameters in all cases: dose 5 mg/kg, dosed compound name [14C]CS-1036, route oral
Conditions in all cases: in vivo
[1] = test system: Harderian gland; assay: Drug uptake in albino F344/DuCrlCrlj rat harderian gland assessed as ng equivalent of CS-1036 at 5 mg/kg, po after 72 hrs by liquid scintillation counting; type: ADME, organism-based
[2] = Drug uptake in albino F344/DuCrlCrlj rat brown fat at 5 mg/kg, po after 336 hrs by liquid scintillation counting; type: ADME, organism-based, Brown adipose tissue
[3] = Drug uptake in albino F344/DuCrlCrlj rat bone marrow assessed as ng equivalent of CS-1036 at 5 mg/kg, po after 168 hrs by liquid scintillation counting; type: ADME, organism-based
[4] = test system: Heart; assay: Drug uptake in albino F344/DuCrlCrlj rat heart assessed as ng equivalent of CS-1036 at 5 mg/kg, po after 4 hrs by liquid scintillation counting; type: ADME, organism-based
[5] = test system: Adrenal gland; assay: Drug uptake in albino F344/DuCrlCrlj rat adrenal gland assessed as ng equivalent of CS-1036 at 5 mg/kg, po after 1 hr by liquid scintillation counting; type: ADME, organism-based
[6] = test system: Cerebrum; assay: Drug uptake in albino F344/DuCrlCrlj rat cerebrum at 5 mg/kg, po after 336 hrs by liquid scintillation counting; type: ADME, organism-based
In short: (§1)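 Single oral [14C]CS-1036 at 5 mg/kg was given to male rats (159–167 g; n = 3). Cerebrum was collected after aortic bleeding at 1, 4, 8, 24, 72, 168 or 336 h, weighed, and homogenized in 2 volumes of saline. A 0.5 ml aliquot was solubilized in Soluene-350 and counted by LSC with external-standard correction. Results are in ng equivalent/g tissue from specific activity and sample weight.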

[7] = test system: Plasma; assay: Drug uptake in albino F344/DuCrlCrlj rat plasma assessed as ng equivalent of CS-1036 at 5 mg/kg, po after 168 hrs by liquid scintillation counting; type: ADME, organism-based
[8] = test system: Stomach; assay: Drug uptake in albino F344/DuCrlCrlj rat stomach at 5 mg/kg, po after 8 hrs by liquid scintillation counting; type: ADME, organism-based
[9] = test system: Harderian gland; assay: Drug uptake in albino F344/DuCrlCrlj rat harderian gland assessed as ng equivalent of CS-1036 at 5 mg/kg, po after 24 hrs by liquid scintillation counting; type: ADME, organism-based
[10] = test system: Cerebellum; assay: Drug uptake in albino F344/DuCrlCrlj rat cerebellum at 5 mg/kg, po after 24 hrs by liquid scintillation counting; type: ADME, organism-based
[11] = test system: Kidney; assay: Drug uptake in albino F344/DuCrlCrlj rat kidney at 5 mg/kg, po after 72 hrs by liquid scintillation counting; type: ADME, organism-based
[12] = test system: Cerebrum; assay: Drug uptake in albino F344/DuCrlCrlj rat cerebrum assessed as ng equivalent of CS-1036 at 5 mg/kg, po after 1 hr by liquid scintillation counting; type: ADME, organism-based; in short: as §1
[13] = test system: Small intestine; assay: Drug uptake in albino F344/DuCrlCrlj rat small intestine assessed as ng equivalent of CS-1036 at 5 mg/kg, po after 8 hrs by liquid scintillation counting; type: ADME, organism-based
[14] = test system: Adrenal gland; assay: Drug uptake in albino F344/DuCrlCrlj rat adrenal gland at 5 mg/kg, po after 1 hr by liquid scintillation counting; type: ADME, organism-based
[15] = test system: Kidney; assay: Drug uptake in albino F344/DuCrlCrlj rat kidney at 5 mg/kg, po after 8 hrs by liquid scintillation counting; type: ADME, organism-based
[16] = test system: Cerebrum; assay: Drug uptake in albino F344/DuCrlCrlj rat cerebrum assessed as ng equivalent of CS-1036 at 5 mg/kg, po after 8 hrs by liquid scintillation counting; type: ADME, organism-based; in short: as §1
[17] = test system: Thymus; assay: Drug uptake in albino F344/DuCrlCrlj rat thymus assessed as ng equivalent of CS-1036 at 5 mg/kg, po after 336 hrs by liquid scintillation counting; type: ADME, organism-based
[18] = test system: Large intestine; assay: Drug uptake in albino F344/DuCrlCrlj rat large intestine assessed as ng equivalent of CS-1036 at 5 mg/kg, po after 1 hr by liquid scintillation counting; type: ADME, organism-based
[19] = test system: Thymus; assay: Drug uptake in albino F344/DuCrlCrlj rat thymus assessed as ng equivalent of CS-1036 at 5 mg/kg, po after 4 hrs by liquid scintillation counting; type: ADME, organism-based
[20] = test system: Zone of skin; assay: Drug uptake in albino F344/DuCrlCrlj rat skin at 5 mg/kg, po after 72 hrs by liquid scintillation counting; type: ADME, organism-based
[21] = test system: Cerebellum; assay: Drug uptake in albino F344/DuCrlCrlj rat cerebellum at 5 mg/kg, po after 72 hrs by liquid scintillation counting; type: ADME, organism-based
[22] = test system: Kidney; assay: Drug uptake in albino F344/DuCrlCrlj rat kidney at 5 mg/kg, po after 24 hrs by liquid scintillation counting; type: ADME, organism-based
[23] = Drug uptake in albino F344/DuCrlCrlj rat thyroid gland assessed as ng equivalent of CS-1036 at 5 mg/kg, po after 8 hrs by liquid scintillation counting; type: ADME, organism-based
[24] = test system: Kidney; assay: Drug uptake in albino F344/DuCrlCrlj rat kidney assessed as ng equivalent of CS-1036 at 5 mg/kg, po after 72 hrs by liquid scintillation counting; type: ADME, organism-based
[25] = test system: Aorta; assay: Drug uptake in albino F344/DuCrlCrlj rat aorta assessed as ng equivalent of CS-1036 at 5 mg/kg, po after 24 hrs by liquid scintillation counting; type: ADME, organism-based
[26] = Drug uptake in albino F344/DuCrlCrlj rat brown fat assessed as ng equivalent of CS-1036 at 5 mg/kg, po after 1 hr by liquid scintillation counting; type: ADME, organism-based, Brown adipose tissue
[27] = Drug uptake in albino F344/DuCrlCrlj rat urinary bladder assessed as ng equivalent of CS-1036 at 5 mg/kg, po after 72 hrs by liquid scintillation counting; type: ADME, organism-based
[28] = test system: Cerebrum; assay: Drug uptake in albino F344/DuCrlCrlj rat cerebrum assessed as ng equivalent of CS-1036 at 5 mg/kg, po after 72 hrs by liquid scintillation counting; type: ADME, organism-based; in short: as §1
[29] = test system: Blood; assay: Drug uptake in albino F344/DuCrlCrlj rat blood assessed as ng equivalent of CS-1036 at 5 mg/kg, po after 24 hrs by liquid scintillation counting; type: ADME, organism-based
In short: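 Male F344/DuCrlCrlj rats (159–167 g; n = 3 per time point) received a single oral dose of [14C]CS-1036 at 5 mg/kg. Blood was taken from the abdominal aorta at 1, 4, 8, 24, 72, 168 and 336 h. Radioactivity was counted by LSC with external-standard efficiency correction. Results were converted to ng equivalent of CS-1036/ml using specific activity and sample volume, and reported as mean + S.D.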

[30] = test system: Pancreas; assay: Drug uptake in albino F344/DuCrlCrlj rat pancreas at 5 mg/kg, po after 72 hrs by liquid scintillation counting; type: ADME, organism-based
[31] = test system: Heart; assay: Drug uptake in albino F344/DuCrlCrlj rat heart assessed as ng equivalent of CS-1036 at 5 mg/kg, po after 1 hr by liquid scintillation counting; type: ADME, organism-based
[32] = test system: Plasma; assay: Drug uptake in albino F344/DuCrlCrlj rat plasma at 5 mg/kg, po after 72 hrs by liquid scintillation counting; type: ADME, organism-based
[33] = Drug uptake in albino F344/DuCrlCrlj rat urinary bladder at 5 mg/kg, po after 336 hrs by liquid scintillation counting; type: ADME, organism-based
[34] = test system: Liver; assay: Drug uptake in albino F344/DuCrlCrlj rat liver assessed as ng equivalent of CS-1036 at 5 mg/kg, po after 4 hrs by liquid scintillation counting; type: ADME, organism-based

Compound C[C@H]1O[C@@H](O[C@H]2[C@H](O)[C@@H](O)[C@@H](O[14C@H]3[14C@H](O)[14CH2]N[14C@@H]3[14CH2]O)O[C@@H]2CO)[C@H](O)[C@@H](O)[C@@H]1O has a Radiolabel recovery [1] of 67 ngequiv/g, a Radiolabel recovery [2] of 54.3 ngequiv/g and a Radiolabel recovery [3] of 23 ngequiv/g. It also gave a Radiolabel recovery [4] of 7 ngequiv/g, a Radiolabel recovery [5] of 3.3 ngequiv/g and a Radiolabel recovery [6] of 4.88 ngequiv/g. For the same compound, the Radiolabel recovery [7] was 1.65 ngequiv/ml, the Radiolabel recovery [8] was 135 ngequiv/g and the Radiolabel recovery [9] was 88 ngequiv/g. It also gave a Radiolabel recovery [10] of 21.1 ngequiv/g, a Radiolabel recovery [11] of 77.9 ngequiv/g and a Radiolabel recovery [12] of 0.23 ngequiv/g. The Radiolabel recovery [13] was 36 ngequiv/g, the Radiolabel recovery [14] was 32.2 ngequiv/g and the Radiolabel recovery [15] was 1320 ngequiv/g. For the same compound, the Radiolabel recovery [16] was 1.44 ngequiv/g, the Radiolabel recovery [17] was 1.96 ngequiv/g and the Radiolabel recovery [18] was 1080 ngequiv/g. It also gave a Radiolabel recovery [19] of 2.8 ngequiv/g, a Radiolabel recovery [20] of 91.5 ngequiv/g and a Radiolabel recovery [21] of 9.8 ngequiv/g. The Radiolabel recovery [22] was 137 ngequiv/g, the Radiolabel recovery [23] was 57.2 ngequiv/g and the Radiolabel recovery [24] was 29.7 ngequiv/g. The Radiolabel recovery [25] was 8.4 ngequiv/g, the Radiolabel recovery [26] was 4.1 ngequiv/g and the Radiolabel recovery [27] was 6.8 ngequiv/g. It also gave a Radiolabel recovery [28] of 4.88 ngequiv/g, a Radiolabel recovery [29] of 4 ngequiv/ml and a Radiolabel recovery [30] of 186 ngequiv/g. It also gave a Radiolabel recovery [31] of 1.1 ngequiv/g, a Radiolabel recovery [32] of 14.5 ngequiv/ml and a Radiolabel recovery [33] of 11.7 ngequiv/g. The Radiolabel recovery [34] was 93 ngequiv/g.
